From PubChem
This is a sample that favours compounds with a hit; in the whole collection about 6.7% have one here.
CHOP inh = inhibitors of CHOP induction in ER stress response; CHO-K1 CHOP-promoter luciferase, tunicamycin-induced, 15-18 h; inhibition, % at 10 µM; 3.8% of 220,000 active;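 active = compounds that reduced the stress-induced luciferase reporter signal by more than about 70% of percent inhibition, limit read from the data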;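 also: 0% = tunicamycin plus vehicle and 100% = wells without tunicamycin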
T cruzi inh = T. cruzi replication inhibition; T. cruzi beta-gal in NIH3T3, luminescence, 90 h; 1.4% of 300,000 active; AID 1885; inhibition, % (concentration not given with the values);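 active = mean inhibition across valid replicates above about 55%, limit read from the data; inconclusive = mean below that limit but half or more replicates reach it; inactive = mean below it, under half of replicates reach it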;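 also: signal also drops with host cell toxicity which is not excluded here; 0% = plate median of DMSO wells and 100% = zero luminescence signal; higher percent means less beta-gal luminescence so fewer parasites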
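compound dosing = single 50 nL compound addition per well in DMSO | material = NIH/3T3 host cells with β-galactosidase reporter T. cruzi | input = 5,000 host fibroblasts per well | timing = ≥90 h infection period, 3 h prior cell attachment | read-out basis = percent inhibition of parasite-derived β-gal signal | detection = GalScreen β-gal luminescence, detergent lysis, 60 min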
CSC inhib = blocks cancer stem cells | inhibition, % at 7.5 µM | 1.1% of 300,000 active | cancer stem cell-like cells viability, luminescence; in the data active = inhibition above about 75%; inconclusive = no clear call, values can overlap the other calls; tested in HMLE shEcad cells
Beta cell apopt = blocks beta cell apoptosis; INS-1E cytokine-induced death, ATP luminescence, 48 h; percent of positive-control rescue, neutral wells zero; protection from apoptosis, % (test concentration not listed); 0.8% of 300,000 active;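 active = Every replicate reaches about 75%, or at least half do and their mean reaches it too, limit read from the data; inconclusive = At least half of replicates reach the limit but their mean does not; inactive = Under half of replicates reach the limit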;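 also: 0% = cytokine-treated negative control wells and 100% = positive control rescue; higher means more ATP so stronger rescue from cytokine killing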
GRIN3A LBD mod = modulates the human NR3A ligand-binding domain; NR3A LBD differential scanning fluorimetry, Tm shift; 0% = protein alone, 100% = glycine-bound protein; 2.5% of 340,000 active; Tm shift relative to glycine control, % at 25 µM;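 active = melting temperature shift of at least 10% of the positive control shift, at one fixed dose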
PREPL inhibitor = inhibitors of human prolyl oligopeptidase-like enzyme PREPL. Q4J6C6. recombinant PREPL, fluorescence polarization activity-based probe. inhibition, % at 5.96 µM. 0.68% of 320,000 active. AID 2751; in the data active = inhibition above about 43%;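 also: 0% = enzyme with DMSO and 100% = wells lacking enzyme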
Target sequence (Q4J6C6 whole entry, looked up): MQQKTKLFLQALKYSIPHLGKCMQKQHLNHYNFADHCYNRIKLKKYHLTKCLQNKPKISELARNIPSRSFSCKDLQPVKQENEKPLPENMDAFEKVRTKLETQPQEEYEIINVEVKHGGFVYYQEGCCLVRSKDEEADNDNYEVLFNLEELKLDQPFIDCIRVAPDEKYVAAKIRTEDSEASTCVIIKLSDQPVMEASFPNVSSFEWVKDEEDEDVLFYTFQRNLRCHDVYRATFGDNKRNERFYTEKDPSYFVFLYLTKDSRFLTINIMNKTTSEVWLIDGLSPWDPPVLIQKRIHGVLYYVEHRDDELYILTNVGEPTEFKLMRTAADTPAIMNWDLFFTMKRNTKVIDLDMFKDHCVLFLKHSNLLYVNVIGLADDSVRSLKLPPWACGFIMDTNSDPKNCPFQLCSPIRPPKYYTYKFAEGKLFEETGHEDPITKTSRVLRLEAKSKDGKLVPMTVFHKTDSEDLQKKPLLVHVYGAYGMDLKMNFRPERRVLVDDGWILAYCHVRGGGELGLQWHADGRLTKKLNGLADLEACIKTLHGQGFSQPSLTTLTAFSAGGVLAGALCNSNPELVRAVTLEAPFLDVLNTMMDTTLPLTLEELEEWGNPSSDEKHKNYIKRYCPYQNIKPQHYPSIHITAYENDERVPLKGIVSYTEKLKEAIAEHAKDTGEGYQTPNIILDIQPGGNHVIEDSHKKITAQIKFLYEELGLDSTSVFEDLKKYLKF
An asterisk follows results filed as active; ? = inconclusive; nt = no result given.

SMILES	CHOP inh	T cruzi inh	CSC inhib	Beta cell apopt	GRIN3A LBD mod	PREPL inhibitor
CCSC1(SCC)N=C(N)C2(C#N)C(c3ccc(F)cc3)C12C#N (stereo unspecified)	82*	-18	68	-8	-4	5
O=C(CN1C(=O)COc2ccc(Cl)cc21)NC1CC1	nt	0	-5	-3	2	-3
COc1ccc(-c2ccc([C@H]3[C@@H]4C=CCC[C@@]4(C)C(=O)N3Cc3ccccc3)c(F)c2)cc1	5	52	54	85*	2	6
CCN(CC)C(=O)c1sc2nc(N3CCOCC3)c3c(c2c1N)CCCC3	42	0	-5	-5	6	4
Cc1cc(C(=O)Nc2nc3c(s2)CCCC3)cs1	28	13	86*	14	1	17
Nc1cccc2c1C(=O)N(C(=O)c1ccco1)C2=O	0	-12	-1	-6	-1	7
CCCCN1CNC(=S)N(c2ccccc2OCC)C1	16	5	-16	-4	-2	5
CCC(C)NCCOCCSc1ccc(Cl)cc1 (stereo unspecified)	-7	31	18	-4	0	14
COc1ccccc1C(NC(C)=O)c1cc(Cl)c2cccnc2c1O (stereo unspecified)	nt	61*	101*	94*	-5	3
Nn1c(SCC(=O)Nc2ccc3c(c2)OCCO3)nnc1-c1ccncc1	nt	-4	-18	2	17*	3
CCCn1nc([N+](=O)[O-])c(C(C#N)c2nc3ccccc3s2)c(Cl)c1=O (stereo unspecified)	36	1	98*	33	6	20
CN1CCN(c2ccccc2NC(=O)c2ccc(-c3ccc(Cl)cc3Cl)o2)CC1	36	55*	101*	18	0	28
Cc1cc(-c2csc(NC(=O)c3cc4ccccc4o3)n2)c(C)n1C	-22	-22	3	-3	-3	2
Cc1cc([N+](=O)[O-])ccc1NC(=O)Nc1ccc(F)cc1F	27	55*	23	nt	1	17
Cc1occc1C(=O)Nc1ccc2c(c1)CCC2	6	9	6	4	11*	-5
COc1ccc(C(=O)COC(=O)c2ccc(OC)c(OC)c2)cc1OC	75*	-19	nt	-3	-4	1
O=C(C(Sc1ccccc1)c1ccccc1)N1CCN(c2ccccc2F)CC1 (stereo unspecified)	54	6	nt	90*	3	-42
COc1cccc(NC(=S)N2CCN(S(C)(=O)=O)CC2)c1	nt	nt	1	-1	-2	nt
CCCCS(=N)(=O)CC[C@H](N)C(=O)O (stereo partly specified)	44	nt	nt	nt	nt	nt
CC(=O)c1cccc(NC(=O)CSCc2ccccc2)c1	-25	-17	-15	7	-2	-14
Cn1c(=NC(=O)c2ccco2)sc2ccccc21	19	0	-9	0	2	-1
O=C(CN(C(=O)c1csnn1)c1cccc(Cl)c1)NC1CCCCC1	nt	8	1	-2	0	4
COc1ccc(CNC(=O)Cc2nn(C)c(=O)c3ccccc23)cc1	57	nt	-3	26	11*	-17
C/C(=N\NC(=O)C(c1ccccc1)c1ccccc1)c1ccccn1	53	40	29	88*	-2	12
Cc1onc(-c2c(Cl)cccc2Cl)c1C(N)=O	42	-18	-11	-10	1	-8
SMILES	CHOP inh	T cruzi inh	CSC inhib	Beta cell apopt	GRIN3A LBD mod	PREPL inhibitor
CCOC(=O)c1nnn(-c2ccccc2)c1C	14	-10	-12	-10	-1	0
CN1CCN(NC(=O)Nc2cccc(Cl)c2Cl)CC1	-4	57*	17	-5	1	12
Cc1ccnc(NC(=O)c2ccc(S(=O)(=O)N3CCC(C)CC3)cc2)c1	nt	2	nt	-3	0	13
CCN(c1ccccc1)S(=O)(=O)c1ccc(Cl)nc1	2	-7	-14	7	0	-2
CC(C)CNS(=O)(=O)c1ccc(S(=O)(=O)N2CCCN(Cc3ccccc3)C2)cc1	37	18	nt	2	13*	2
Cc1nc(NC(=O)/C=C/c2ccc(Cl)cc2Cl)sc1C(=O)N(C)C	85*	-3	7	-2	2	3
Cc1cc(CNC(=O)COC(=O)Cn2[nH]c(=O)c3ccccc3c2=O)cc(C)c1O	nt	-8	nt	1	0	13
COc1cc(NC(=O)c2cccs2)c(OC)cc1NC(=O)CCC(=O)Nc1ccc2ncccc2c1	32	15	nt	nt	-2	nt
CC(C)OC(=O)c1cc(NC(=S)Nc2ccc([N+](=O)[O-])cc2)cc(C(=O)OC(C)C)c1	75*	5	56	-6	-3	-1
Cc1nc(C(F)(F)F)nc(Nc2ccc(Br)cc2)c1C#N	82*	14	1	3	2	6
CCc1ccccc1NC(=O)CN1CCN(CC(=O)Nc2ccc3c(c2)OC2(CCCCC2)O3)CC1	nt	nt	nt	nt	0	nt
C/C(=N\NC(=O)c1cccc(Br)c1)c1ccccn1	nt	50	139*	105*	-3	4
CCOc1ccccc1Oc1cn[nH]c1-c1ccc(O)cc1O	nt	-16	-15	7	5	-9
O=C(NCc1cn(-c2ccccc2)nc1-c1ccc(F)cc1)c1cccc([N+](=O)[O-])c1	52	61*	14	15	2	8
CCCCOC(=O)Nc1nnc(C(C)C)s1	-11	64*	-22	-2	-5	6
Cc1c(C)n(CCCN(C)C)c2ncnc(Nc3ccccc3)c12	nt	?	-10	4	-1	22
Cn1nnnc1SCC(=O)Nc1ccc(Oc2ccccc2)cc1	75*	8	-2	3	-1	3
Cc1ccc(C(C)C)c(OCC(O)CN2CCc3ccccc3C2)c1 (stereo unspecified)	nt	14	12	98*	3	8
COc1cccc(C(=O)Nc2ccc(C3CC3(Cl)Cl)cc2)c1 (stereo unspecified)	48	30	91*	-8	-1	-18
CC(OC(=O)c1ccc(Cl)c(S(N)(=O)=O)c1)C(=O)NCc1ccc2c(c1)OCO2 (stereo unspecified)	nt	16	-11	-4	14*	5
Nc1cc(OCC(F)(F)F)cc([N+](=O)[O-])c1	7	-2	11	-4	5	4
OCCN(Cc1ccccc1)Cc1cccc(C(F)(F)F)c1	46	nt	-8	1	-1	0
O=C(c1ccc2nc(-c3ccco3)c(-c3ccco3)nc2c1)N1CCN(c2ncccn2)CC1	-36	-8	4	-1	0	61*
Nc1cc(=O)[nH]c(SCC(=O)NC2CCCCCCC2)n1	nt	nt	-13	-17	-2	-7
